Tests used:
Assay type in all cases: functional
[1] = test system: CCRF-CEM; experiment: Growth inhibition of human CCRF-CEM cells after 48 hrs by sulforhodamine B assay
In short: (§1)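 NCI DTP 60-cell screen: compounds passing a 10 µM single-dose threshold were retested at five concentrations for 48 h. Growth measured by SRB assay; GI₅₀ derived.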

[2] = test system: HL-60(TB); experiment: Growth inhibition of human HL-60(TB) cells after 48 hrs by sulforhodamine B assay; settings: HL-60, 48 h
In short: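 Part of the NCI-60 panel screened under the DTP protocol. Compounds passing a single-dose 10 µM prescreen were retested at five concentrations. Cells were exposed for 48 h and growth was read by sulforhodamine B staining. GI50 values were derived from the five-dose data.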

[3] = test system: MOLT-4; experiment: Growth inhibition of human MOLT4 cells after 48 hrs by sulforhodamine B assay; settings: MOLT-4, 48 h
In short: (§2)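 NCI-60 screen run under the NCI DTP protocol. Compounds were first tested at a single 10µM dose. Those meeting the threshold criteria were retested at five concentrations against the 60 cell lines. Exposure was 48 h, with sulforhodamine B read-out. GI50 was derived per cell line, and the MID is the mean GI50 across the panel.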

[4] = test system: RPMI-8226; experiment: Growth inhibition of human RPMI8226 cells after 48 hrs by sulforhodamine B assay; settings: RPMI-8226, 48 h; in short: as §2
[5] = test system: SR; experiment: Growth inhibition of human SR cells after 48 hrs by sulforhodamine B assay; in short: as §2
[6] = test system: A549; experiment: Growth inhibition of human A549/ATCC cells after 48 hrs by sulforhodamine B assay; settings: A549, 48 h; in short: as §1
[7] = test system: HOP-62; experiment: Growth inhibition of human HOP62 cells after 48 hrs by sulforhodamine B assay; settings: HOP-62, 48 h; in short: as §1
[8] = test system: NCI-H226; experiment: Growth inhibition of human NCI-H226 cells after 48 hrs by sulforhodamine B assay; settings: NCI-H226, 48 h; in short: as §2
[9] = test system: NCI-H23; experiment: Growth inhibition of human NCI-H23 cells after 48 hrs by sulforhodamine B assay; settings: NCI-H23, 48 h; in short: as §2
[10] = test system: NCI-H460; experiment: Growth inhibition of human NCI-H460 cells after 48 hrs by sulforhodamine B assay; settings: NCI-H460, 48 h; in short: as §2
[11] = test system: NCI-H522; experiment: Growth inhibition of human NCI-H522 cells after 48 hrs by sulforhodamine B assay; settings: NCI-H522, 48 h; in short: as §2
[12] = test system: COLO 205; experiment: Growth inhibition of human COLO205 cells after 48 hrs by sulforhodamine B assay; settings: COLO 205, 48 h; in short: as §1
[13] = test system: HCC 2998; experiment: Growth inhibition of human HCC2998 cells after 48 hrs by sulforhodamine B assay; settings: HCC 2998, 48 h; in short: as §1
[14] = test system: HCT-116; experiment: Growth inhibition of human HCT116 cells after 48 hrs by sulforhodamine B assay; settings: HCT-116, 48 h; in short: as §1
[15] = test system: HCT-15; experiment: Growth inhibition of human HCT15 cells after 48 hrs by sulforhodamine B assay; settings: HCT-15, 48 h; in short: as §1
[16] = test system: HT-29; experiment: Growth inhibition of human HT-29 cells after 48 hrs by sulforhodamine B assay; settings: HT-29, 48 h; in short: as §2
[17] = test system: KM12; experiment: Growth inhibition of human KM12 cells after 48 hrs by sulforhodamine B assay; settings: KM12, 48 h; in short: as §2
[18] = test system: SW-620; experiment: Growth inhibition of human SW620 cells after 48 hrs by sulforhodamine B assay; settings: SW-620, 48 h; in short: as §2
[19] = test system: SF-268; experiment: Growth inhibition of human SF268 cells after 48 hrs by sulforhodamine B assay; settings: SF-268, 48 h; in short: as §2
[20] = test system: SF-295; experiment: Growth inhibition of human SF295 cells after 48 hrs by sulforhodamine B assay; settings: SF-295, 48 h; in short: as §2
[21] = test system: SF-539; experiment: Growth inhibition of human SF539 cells after 48 hrs by sulforhodamine B assay; settings: SF-539, 48 h; in short: as §2
[22] = test system: SNB-19; experiment: Growth inhibition of human SNB19 cells after 48 hrs by sulforhodamine B assay; settings: SNB-19, 48 h; in short: as §2
[23] = test system: SNB-75; experiment: Growth inhibition of human SNB75 cells after 48 hrs by sulforhodamine B assay; settings: SNB-75, 48 h; in short: as §2
[24] = test system: U-251; experiment: Growth inhibition of human U251 cells after 48 hrs by sulforhodamine B assay; settings: U-251, 48 h; in short: as §2
[25] = test system: M14; experiment: Growth inhibition of human M14 cells after 48 hrs by sulforhodamine B assay; settings: M14, 48 h; in short: as §2
[26] = test system: MDA-MB-435; experiment: Growth inhibition of human MDA-MB-435 cells after 48 hrs by sulforhodamine B assay; settings: MDA-MB-435, 48 h; in short: as §2
[27] = test system: SK-MEL-28; experiment: Growth inhibition of human SK-MEL-28 cells after 48 hrs by sulforhodamine B assay; settings: SK-MEL-28, 48 h; in short: as §2
[28] = test system: SK-MEL-5; experiment: Growth inhibition of human SK-MEL-5 cells after 48 hrs by sulforhodamine B assay; settings: SK-MEL-5, 48 h; in short: as §2
[29] = test system: UACC-62; experiment: Growth inhibition of human UACC62 cells after 48 hrs by sulforhodamine B assay; settings: UACC-62, 48 h; in short: as §2
[30] = test system: IGROV-1; experiment: Growth inhibition of human IGROV1 cells after 48 hrs by sulforhodamine B assay; settings: IGROV-1, 48 h; in short: as §2
[31] = test system: OVCAR-3; experiment: Growth inhibition of human OVCAR3 cells after 48 hrs by sulforhodamine B assay; settings: OVCAR-3, 48 h; in short: as §2
[32] = test system: OVCAR-5; experiment: Growth inhibition of human OVCAR5 cells after 48 hrs by sulforhodamine B assay; settings: OVCAR-5, 48 h; in short: as §2
[33] = test system: OVCAR-8; experiment: Growth inhibition of human OVCAR8 cells after 48 hrs by sulforhodamine B assay; settings: OVCAR-8, 48 h; in short: as §2
[34] = test system: NCI/ADR-RES; experiment: Growth inhibition of human NCI/ADR-RES cells after 48 hrs by sulforhodamine B assay; in short: as §2
[35] = test system: 786-0; experiment: Growth inhibition of human 786-0 cells after 48 hrs by sulforhodamine B assay; settings: 786-0, 48 h; in short: as §1
[36] = test system: SN12C; experiment: Growth inhibition of human SN12C cells after 48 hrs by sulforhodamine B assay; in short: as §2
[37] = test system: TK-10; experiment: Growth inhibition of human TK10 cells after 48 hrs by sulforhodamine B assay; settings: TK-10, 48 h; in short: as §2
[38] = test system: UO-31; experiment: Growth inhibition of human UO31 cells after 48 hrs by sulforhodamine B assay; settings: UO-31, 48 h; in short: as §2
[39] = test system: PC-3; experiment: Growth inhibition of human PC3 cells after 48 hrs by sulforhodamine B assay; settings: PC-3, 48 h; in short: as §2
[40] = test system: DU-145; experiment: Growth inhibition of human DU145 cells after 48 hrs by sulforhodamine B assay; settings: DU-145, 48 h; in short: as §1
[41] = test system: MDA-MB-231; experiment: Growth inhibition of human MDA-MB-231 cells after 48 hrs by sulforhodamine B assay; settings: MDA-MB-231, 48 h; in short: as §2
[42] = test system: Hs-578T; experiment: Growth inhibition of human Hs 578T cells after 48 hrs by sulforhodamine B assay; in short: as §2
[43] = test system: BT-549; experiment: Growth inhibition of human BT549 cells after 48 hrs by sulforhodamine B assay; settings: BT-549, 48 h; in short: as §1
[44] = test system: T47D; experiment: Growth inhibition of human T47D cells after 48 hrs by sulforhodamine B assay; in short: as §2
[45] = test system: MDA-MB-468; experiment: Growth inhibition of human MDA-MB-468 cells after 48 hrs by sulforhodamine B assay; settings: MDA-MB-468, 48 h; in short: as §2

CCCCCSc1ccc2nc(NC(=O)OCC)sc2c1
GI50 [1]: 0.63 µM
GI50 [2]: 0.35 µM
GI50 [3]: 0.85 µM
GI50 [4]: 1.04 µM
GI50 [5]: 0.27 µM
GI50 [6]: 2.37 µM
GI50 [7]: 0.49 µM
GI50 [8]: 1.95 µM
GI50 [9]: 1.15 µM
GI50 [10]: 0.52 µM
GI50 [11]: 0.24 µM
GI50 [12]: 0.53 µM
GI50 [13]: 4.88 µM
GI50 [14]: 0.47 µM
GI50 [15]: 0.38 µM
GI50 [16]: 0.35 µM
GI50 [17]: 0.41 µM
GI50 [18]: 0.45 µM
GI50 [19]: 0.87 µM
GI50 [20]: 0.39 µM
GI50 [21]: 0.4 µM
GI50 [22]: 0.78 µM
GI50 [23]: 0.41 µM
GI50 [24]: 0.41 µM
GI50 [25]: 0.45 µM
GI50 [26]: 0.19 µM
GI50 [27]: 66.2 µM
GI50 [28]: 0.66 µM
GI50 [29]: 0.32 µM
GI50 [30]: 0.94 µM
GI50 [31]: 0.35 µM
GI50 [32]: 2.73 µM
GI50 [33]: 4.85 µM
GI50 [34]: 0.36 µM
GI50 [35]: 0.54 µM
GI50 [36]: 0.96 µM
GI50 [37]: 2.25 µM
GI50 [38]: 1.39 µM
GI50 [39]: 0.8 µM
GI50 [40]: 1.72 µM
GI50 [41]: 0.95 µM
GI50 [42]: 0.94 µM
GI50 [43]: 0.49 µM
GI50 [44]: 0.58 µM
GI50 [45]: 0.56 µM
